Measured values: ChEMBL document CHEMBL1828629, “Identification of a non-phosphorylated, cell permeable, small molecule ligand for the Stat3 SH2 domain” (Bioorg Med Chem Lett, 2011)
Values belong to the compound of their own block, whether it stands above or below them. The source made the active and inactive calls. The calls are words filed in the database; no cut-off is given here.

Columns and labels:
[1] = target: T1, Signal transducer and activator of transcription 3 (Mus musculus, UniProt P42227); assay: Inhibition of STAT3 in mouse NIH3T3/vSrc nuclear extract assessed as disruption of the Stat3-DNA complex pre-incubated for 30 mins by EMSA analysis
T1 sequence (P42227 whole entry): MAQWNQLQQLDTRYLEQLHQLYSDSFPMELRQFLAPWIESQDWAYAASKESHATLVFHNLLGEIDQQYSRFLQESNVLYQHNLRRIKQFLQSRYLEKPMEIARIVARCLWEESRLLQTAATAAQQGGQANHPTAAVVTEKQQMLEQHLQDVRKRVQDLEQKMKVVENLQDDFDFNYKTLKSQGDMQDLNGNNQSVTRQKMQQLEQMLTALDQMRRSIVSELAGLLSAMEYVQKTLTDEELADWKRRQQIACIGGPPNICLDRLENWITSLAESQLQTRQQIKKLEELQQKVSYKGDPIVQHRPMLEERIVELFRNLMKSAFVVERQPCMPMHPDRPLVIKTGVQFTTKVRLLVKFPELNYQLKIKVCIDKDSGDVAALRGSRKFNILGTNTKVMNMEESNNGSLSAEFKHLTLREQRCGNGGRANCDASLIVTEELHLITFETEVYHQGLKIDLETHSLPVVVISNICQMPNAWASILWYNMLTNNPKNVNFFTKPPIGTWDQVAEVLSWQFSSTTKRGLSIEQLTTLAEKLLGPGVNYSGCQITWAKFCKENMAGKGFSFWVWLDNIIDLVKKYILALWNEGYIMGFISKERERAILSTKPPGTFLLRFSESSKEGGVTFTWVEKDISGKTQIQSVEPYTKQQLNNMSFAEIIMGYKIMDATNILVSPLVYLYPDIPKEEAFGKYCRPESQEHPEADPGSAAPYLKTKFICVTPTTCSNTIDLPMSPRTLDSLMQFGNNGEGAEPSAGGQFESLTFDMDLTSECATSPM
How it was run: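 NIH3T3/vSrc nuclear extracts were pre-incubated with a range of compound concentrations for 30 min at room temperature. They were then incubated with 32P-labelled hSIE probe (c-fos m67 variant) for 30 min at 30 °C and resolved by EMSA. Stat3 DNA-binding bands were quantified as percent of control, and IC50 was derived from those plots.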

[2] = target: T2, Signal transducer and activator of transcription 3 (Homo sapiens, UniProt P40763); assay: Inhibition of STAT3 using fluorescent probe 5-carboxyfluorescein-GpYLPQTV-NH2 after 15 mins by fluorescence polarisation assay
T2 sequence (P40763 whole entry): as the sequence (P42227 whole entry) above, with D760E counted along it

[3] = target: T2, Signal transducer and activator of transcription 3; settings: MDA-MB-468, 20 uM
[4] = target: T2, Signal transducer and activator of transcription 3; settings: JJN3, 20 uM
[5] = target: T2, Signal transducer and activator of transcription 3; settings: MDA-MB-468, 20 uM; remark: listed apart in the source
[6] = target: T2, Signal transducer and activator of transcription 3; settings: JJN3, 20 uM; remark: listed apart in the source
[7] = target: T2, Signal transducer and activator of transcription 3; settings: MDA-MB-468, 20 uM; remark: listed apart in the source
[8] = target: T2, Signal transducer and activator of transcription 3; settings: JJN3, 20 uM; remark: listed apart in the source
[9] = target: T2, Signal transducer and activator of transcription 3; settings: JJN-3, 20 uM
[10] = Solubility of the compound in water; format: physicochemical; settings: buffer
[11] = Cytotoxicity against human JJN-3 cells after 72 hrs by MTS assay; format: functional, cell-based; settings: JJN-3, 72 h
[12] = target: T2, Signal transducer and activator of transcription 3; settings: MDA-MB-468, 20 uM; remark: listed apart in the source
DU-145 = assay: Cytotoxicity against human DU145 cells after 72 hrs by MTS assay; format: functional, cell-based; settings: DU-145, 72 h
[13] = Lipophilicity, log P of the compound; format: physicochemical; settings: octanol/water
[14] = Cytotoxicity against human MDA468 cells after 72 hrs by MTS assay; format: functional, cell-based; settings: MDA-MB-468, 72 h
[15] = target: T3, Signal transducer and activator of transcription 1 (Mus musculus, UniProt P42225); assay: Inhibition of mouse STAT1 using fluorescent probe 5-carboxyfluorescein-GpYLPQTV-NH2 after 30 mins by fluorescence polarisation assay
T3 sequence (P42225 whole entry): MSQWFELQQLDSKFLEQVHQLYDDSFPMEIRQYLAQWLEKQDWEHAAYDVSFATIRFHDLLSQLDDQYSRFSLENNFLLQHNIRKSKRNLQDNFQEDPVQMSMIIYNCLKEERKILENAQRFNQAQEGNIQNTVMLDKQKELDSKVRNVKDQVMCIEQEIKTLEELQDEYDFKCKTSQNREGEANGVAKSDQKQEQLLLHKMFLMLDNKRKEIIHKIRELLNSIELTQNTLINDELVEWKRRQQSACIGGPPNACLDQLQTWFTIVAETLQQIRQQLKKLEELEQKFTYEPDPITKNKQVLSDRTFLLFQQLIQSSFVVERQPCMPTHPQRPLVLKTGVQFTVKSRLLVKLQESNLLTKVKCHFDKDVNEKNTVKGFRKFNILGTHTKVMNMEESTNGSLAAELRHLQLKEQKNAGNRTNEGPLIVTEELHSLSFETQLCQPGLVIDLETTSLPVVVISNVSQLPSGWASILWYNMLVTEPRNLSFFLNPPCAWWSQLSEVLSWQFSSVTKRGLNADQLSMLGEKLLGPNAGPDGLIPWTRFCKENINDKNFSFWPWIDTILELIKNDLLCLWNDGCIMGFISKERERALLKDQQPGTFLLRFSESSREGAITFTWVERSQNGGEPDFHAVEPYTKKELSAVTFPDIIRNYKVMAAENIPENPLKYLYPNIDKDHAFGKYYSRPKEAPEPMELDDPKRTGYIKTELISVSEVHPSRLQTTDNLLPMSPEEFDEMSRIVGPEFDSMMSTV

[16] = Inhibition of mouse STAT5 using fluorescent probe 5-carboxyfluorescein-GpYLPQTV-NH2 after 30 mins by fluorescence polarisation assay
[17] = target: T2, Signal transducer and activator of transcription 3; assay: Inhibition of STAT3 phosphorylation in human MDA468 cells at 100 uM after 24 hrs by Western blotting; format: cell-based; settings: MDA-MB-468
How it was run: (§1)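 Intact MDA-468 or JJN3 cells were treated for 24 h, with DMSO as the untreated control. Cells were lysed in Tris-HCl/EDTA/1% NP-40/150 mM NaCl for 30 min on ice, freeze-thawed once at −80 °C and centrifuged at 12000g for 15 min. Whole-cell lysates were run on 6.5–15% SDS-PAGE and immunoblotted for pY705Stat3 and total Stat3.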

[18] = target: T1, Signal transducer and activator of transcription 3; assay: Inhibition of mouse STAT3 SH2 domain using fluorescent probe 5-carboxyfluorescein-GpYLPQTV-NH2 after 30 mins by fluorescence polarisation assay
[19] = target: T2, Signal transducer and activator of transcription 3; assay: Inhibition of STAT3 phosphorylation in human JJN-3 cells at 100 uM after 24 hrs by Western blotting; format: cell-based; how it was run: as §1

IC50 [1]: 65.4 µM | Ki [2]: 6.2 µM
SMILES: CN(CC(=O)N(Cc1ccc(C2CCCCC2)cc1)c1ccc(C(=O)O)c(O)c1)S(=O)(=O)c1ccc(-c2ccccc2)cc1

SMILES: CN(CC(=O)N(Cc1ccc(C2CCCCC2)cc1)c1ccc(C(=O)O)c(O)c1)S(=O)(=O)c1c(F)c(F)c(F)c(F)c1F
inhibition [3]: Active | inhibition [4]: Active | inhibition [5]: Active | inhibition [6]: Active | inhibition [7]: Active | inhibition [8]: Active | inhibition [9]: Active | solubility [10]: soluble | EC50 [11]: 16.7 µM | inhibition [12]: Active

logP [13]: 5.95 | solubility [10]: Insoluble
SMILES: CN(CC(=O)N(Cc1ccc(C2CCCCC2)cc1)c1ccc(C(=O)O)c(O)c1)S(=O)(=O)c1cccc2ccccc12
EC50 (DU-145): 74.5 µM | EC50 [14]: 46.5 µM | EC50 [11]: 106 µM

IC50 [1]: > 300 µM | Ki [2]: > 100 µM
SMILES: CN(CC(=O)N(Cc1ccc(C2CCCCC2)cc1)c1ccc(C(=O)O)c(O)c1)S(=O)(=O)c1cn(C)cn1

Ki [15]: > 25 µM | Ki [16]: > 25 µM | inhibition [17]: Active | Ki [18]: 15 µM | inhibition [19]: Active
SMILES: Cc1ccc(S(=O)(=O)N(C)CC(=O)N(Cc2ccc(C3CCCCC3)cc2)c2ccc(C(=O)O)c(O)c2)cc1

IC50 [1]: 67.4 µM
SMILES: COc1ccc(S(=O)(=O)N(C)CC(=O)N(Cc2ccc(C3CCCCC3)cc2)c2ccc(C(=O)O)c(O)c2)cc1

IC50 [1]: > 300 µM
SMILES: CN(CC(=O)N(Cc1ccc(C2CCCCC2)cc1)c1ccc(C(=O)O)c(O)c1)S(=O)(=O)c1ccc(F)cc1
